In brackets after ≈: the same amount, converted by molar mass. Activity calls are given as the source filed them. The rule behind the calls is not given here.
What was measured:
[1] = system: Mycobacterium tuberculosis; assay: Antimycobacterial activity against Mycobacterium tuberculosis H37Rv ATCC 27294 after 14 days by microscopy; format: functional; details: H37Rv ATCC 27294, 336 h
Outline: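 2-fold serial dilutions of compounds (from DMSO stocks), 50 to 0.195 µM final, in 7H9 broth with 0.05% Tween 80, 0.2% glycerol and ADS. Inoculum is a culture grown to A600 0.2 and diluted 1:1000. Incubated at 37 C for 14 days. MIC99 (99% growth inhibition) read macroscopically with an inverted plate reader. Done in triplicate.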

THP-1 = assay: Cytotoxicity against human THP1 cells; format: cell-based
[2] = system: Mycobacterium tuberculosis; assay: Antimycobacterial activity against Mycobacterium tuberculosis H37Rv ATCC 27294 infected in Balb/c mouse assessed as reduction in bacterial load in spleen at 25 mg/kg, po qd administered five days in a week starting 2 weeks post challenge measured after 10 weeks relative to untreated control; format: functional
Outline: (§1)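 Balb/c mice of either sex (25-30 g) infected by aerosol in an inhalation chamber, about 1000 bacilli/lung. Oral gavage once daily, 5 days/week, starting 2 weeks post-infection. DMSO and untreated groups as controls. N = 5/group, killed at 3, 6 and 10 weeks of therapy. Lung or spleen homogenates in saline plated in duplicate on 7H11 agar, 37 C for 3–4 weeks. Read-out is log10 CFU/organ.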

[3] = system: Mycobacterium tuberculosis; assay: Antimycobacterial activity against Mycobacterium tuberculosis H37Rv ATCC 27294 infected in Balb/c mouse assessed as reduction in bacterial load in spleen at 50 mg/kg, po qd administered five days in a week starting 2 weeks post challenge measured after 3 weeks relative to DMSO-treated control; format: functional; outline: as §1
[4] = system: Mycobacterium tuberculosis; assay: Antimycobacterial activity against Mycobacterium tuberculosis H37Rv ATCC 27294 infected in Balb/c mouse assessed as reduction in bacterial load in lung at 25 mg/kg, po qd administered five days in a week starting 2 weeks post challenge measured after 3 to 10 weeks relative to untreated control; format: functional, organism-based; set-up: dose 25 mg/kg; outline: as §1
[5] = system: Mycobacterium tuberculosis; assay: Antimycobacterial activity against Mycobacterium tuberculosis H37Rv ATCC 27294 infected in Balb/c mouse assessed as reduction in bacterial load in spleen at 100 mg/kg, po qd administered five days in a week starting 2 weeks post challenge measured after 10 weeks relative to DMSO-treated control; format: functional
[6] = system: Mycobacterium tuberculosis; assay: Antimycobacterial activity against Mycobacterium tuberculosis H37Rv ATCC 27294 infected in Balb/c mouse assessed as reduction in bacterial load in lung at 100 mg/kg, po qd administered five days in a week starting 2 weeks post challenge measured after 3 weeks relative to DMSO-treated control; format: functional; outline: as §1
[7] = system: Mycobacterium tuberculosis; assay: Antimycobacterial activity against Mycobacterium tuberculosis H37Rv ATCC 27294 infected in Balb/c mouse assessed as reduction in bacterial load in spleen at 100 mg/kg, po qd administered five days in a week starting 2 weeks post challenge measured after 6 weeks relative to DMSO-treated control; format: functional; outline: as §1
[8] = system: Mycobacterium tuberculosis; assay: Ratio of isoniazid MIC99 to compound MIC99 for Mycobacterium tuberculosis H37Rv ATCC 27294 after 14 days by microscopy; format: functional
[9] = system: Mycobacterium tuberculosis; assay: Antimycobacterial activity against Mycobacterium tuberculosis H37Rv ATCC 27294 infected in Balb/c mouse assessed as reduction in bacterial load in lung at 50 mg/kg, po qd administered five days in a week starting 2 weeks post challenge measured after 3 to 10 weeks relative to untreated control; format: functional, organism-based; set-up: dose 50 mg/kg; outline: as §1
[10] = system: Mycobacterium tuberculosis; assay: Antimycobacterial activity against Mycobacterium tuberculosis H37Rv ATCC 27294 infected in Balb/c mouse assessed as reduction in bacterial load in lung at 100 mg/kg, po qd administered five days in a week starting 2 weeks post challenge measured after 10 weeks relative to DMSO-treated control; format: functional; outline: as §1
[11] = system: Mycobacterium tuberculosis; assay: Antimycobacterial activity against Mycobacterium tuberculosis H37Rv ATCC 27294 infected in Balb/c mouse assessed as reduction in bacterial load in spleen at 100 mg/kg, po qd administered five days in a week starting 2 weeks post challenge measured after 3 weeks relative to DMSO-treated control; format: functional; outline: as §1
[12] = system: Mycobacterium tuberculosis; assay: Antimycobacterial activity against Mycobacterium tuberculosis H37Rv ATCC 27294 infected in Balb/c mouse assessed as reduction in bacterial load in lung at 100 mg/kg, po qd administered five days in a week starting 2 weeks post challenge measured after 6 weeks relative to DMSO-treated control; format: functional; outline: as §1
[13] = system: Mycobacterium tuberculosis; assay: Antimycobacterial activity against Mycobacterium tuberculosis H37Rv ATCC 27294 infected in Balb/c mouse assessed as reduction in bacterial load in spleen at 50 mg/kg, po qd administered five days in a week starting 2 weeks post challenge measured after 10 weeks relative to DMSO-treated control; format: functional; outline: as §1
[14] = system: Mycobacterium tuberculosis; assay: Antimycobacterial activity against Mycobacterium tuberculosis H37Rv ATCC 27294 infected in Balb/c mouse assessed as reduction in bacterial load in spleen at 25 mg/kg, po qd administered five days in a week starting 2 weeks post challenge measured after 3 to 6 weeks relative to untreated control; format: functional, organism-based; set-up: dose 25 mg/kg; outline: as §1
[15] = system: Mycobacterium tuberculosis; assay: Antimycobacterial activity against Mycobacterium tuberculosis H37Rv ATCC 27294 infected in Balb/c mouse assessed as reduction in bacterial load in spleen at 50 mg/kg, po qd administered five days in a week starting 2 weeks post challenge measured after 6 weeks relative to DMSO-treated control; format: functional; outline: as §1
[16] = system: Mycobacterium tuberculosis; assay: Antimycobacterial activity against Mycobacterium tuberculosis H37Rv ATCC 27294 infected in Balb/c mouse assessed as reduction in bacterial load in spleen at 100 mg/kg, po qd administered five days in a week starting 2 weeks post challenge measured after 6 weeks relative to untreated control; format: functional; outline: as §1
[17] = system: Mycobacterium tuberculosis; assay: Antimycobacterial activity against Mycobacterium tuberculosis H37Rv ATCC 27294 infected in Balb/c mouse assessed as reduction in bacterial load in lung at 100 mg/kg, po qd administered five days in a week starting 2 weeks post challenge measured after 10 weeks relative to untreated control; format: functional; outline: as §1
[18] = system: Mycobacterium tuberculosis; assay: Antimycobacterial activity against Mycobacterium tuberculosis H37Rv ATCC 27294 infected in Balb/c mouse assessed as reduction in bacterial load in lung at 100 mg/kg, po qd administered five days in a week starting 2 weeks post challenge measured after 6 weeks relative to untreated control; format: functional; outline: as §1
[19] = system: Mycobacterium tuberculosis; assay: Antimycobacterial activity against Mycobacterium tuberculosis H37Rv ATCC 27294 infected in Balb/c mouse assessed as reduction in bacterial load in lung at 100 mg/kg, po qd administered five days in a week starting 2 weeks post challenge measured after 3 weeks relative to untreated control; format: functional; outline: as §1
[20] = system: Mycobacterium tuberculosis; assay: Antimycobacterial activity against Mycobacterium tuberculosis H37Rv ATCC 27294 infected in Balb/c mouse assessed as reduction in bacterial load in spleen at 100 mg/kg, po qd administered five days in a week starting 2 weeks post challenge measured after 10 weeks relative to untreated control; format: functional; outline: as §1
[21] = system: Mycobacterium tuberculosis; assay: Antimycobacterial activity against Mycobacterium tuberculosis H37Rv ATCC 27294 infected in Balb/c mouse assessed as reduction in bacterial load in spleen at 100 mg/kg, po qd administered five days in a week starting 2 weeks post challenge measured after 3 weeks relative to untreated control; format: functional; outline: as §1

O=C(N/N=C/c1ccc(OCc2cn(Cc3ccccc3)nn2)cc1)c1ccncc1
MIC99 [1]: 0.78 µM (≈ 0.322 µg/mL) | Activity (THP-1): > 50 µM

O=C(N/N=C/c1ccc(OCCn2cc(COc3ccc(Cl)cc3)nn2)cc1)c1ccncc1
log10cfu [2]: 1.5 | log10cfu [3]: 1.08 | MIC99 [1]: 0.195 µM (≈ 0.093 µg/mL) | Activity [4]: inactive | Activity (THP-1): > 50 µM | log10cfu [5]: 2.58 | log10cfu [6]: 0.02 | log10cfu [7]: 2.58 | Ratio [8]: 2 | Activity [9]: inactive | log10cfu [10]: 0.91 | log10cfu [11]: 1.46 | log10cfu [12]: 0.82 | log10cfu [13]: 3.31 | Activity [14]: inactive | log10cfu [15]: 2.15

O=C(N/N=C/c1ccc(OCCn2cc(-c3ccccc3)nn2)cc1)c1ccncc1
MIC99 [1]: 0.39 µM (≈ 0.161 µg/mL) | Activity (THP-1): > 50 µM

O=C(N/N=C/c1ccc(OCCCn2cc(C3(O)CCCCC3)nn2)cc1)c1ccncc1
MIC99 [1]: 0.78 µM (≈ 0.35 µg/mL) | Activity (THP-1): > 50 µM

O=C(N/N=C/c1ccc(OCCn2cc(COc3ccccc3)nn2)cc1)c1ccncc1
MIC99 [1]: 0.39 µM (≈ 0.173 µg/mL) | Activity (THP-1): > 50 µM

Cc1ccc(OCc2cn(CCCOc3ccc(/C=N/NC(=O)c4ccncc4)cc3)nn2)cc1
MIC99 [1]: 0.78 µM (≈ 0.367 µg/mL) | Activity (THP-1): > 50 µM

CCCn1cc(COc2ccc(/C=N/NC(=O)c3ccncc3)cc2)nn1
MIC99 [1]: 0.78 µM (≈ 0.284 µg/mL) | Activity (THP-1): > 50 µM

CCC(=O)OCc1cn(CCCOc2ccc(/C=N/NC(=O)c3ccncc3)cc2)nn1
MIC99 [1]: 0.78 µM (≈ 0.34 µg/mL) | Activity (THP-1): > 50 µM

O=C(N/N=C/c1ccc(OCCCn2cc(CO)nn2)cc1)c1ccncc1
MIC99 [1]: 0.78 µM (≈ 0.297 µg/mL) | Activity (THP-1): > 50 µM

O=C(N/N=C/c1ccc(OCCn2cc(C3(O)CCCCC3)nn2)cc1)c1ccncc1
MIC99 [1]: 0.39 µM (≈ 0.169 µg/mL) | Activity (THP-1): > 50 µM

O=C(N/N=C/c1ccc(OCCCn2cc(COc3ccc(Cl)cc3)nn2)cc1)c1ccncc1
MIC99 [1]: 0.78 µM (≈ 0.383 µg/mL) | Activity (THP-1): > 50 µM

NNC(=O)c1ccncc1 [ISONIAZID]
log10cfu [16]: 3.68 | log10cfu [17]: 3.38 | log10cfu [18]: 2.59 | log10cfu [19]: 1.22 | MIC99 [1]: 0.39 µM (≈ 0.0535 µg/mL) | log10cfu [20]: 4 | log10cfu [21]: 2.66

O=C(N/N=C/c1ccc(OCCn2cc(CO)nn2)cc1)c1ccncc1
MIC99 [1]: 0.78 µM (≈ 0.286 µg/mL) | Activity (THP-1): > 50 µM

O=C(N/N=C/c1ccc(OCCCn2cc(COc3ccccc3)nn2)cc1)c1ccncc1
MIC99 [1]: 0.39 µM (≈ 0.178 µg/mL) | Activity (THP-1): > 50 µM

CC(C)n1cc(COc2ccc(/C=N/NC(=O)c3ccncc3)cc2)nn1
MIC99 [1]: 0.78 µM (≈ 0.284 µg/mL) | Activity (THP-1): > 50 µM

CO[C@H]1/C=C/O[C@@]2(C)Oc3c(C)c(O)c4c(O)c(c(/C=N/N5CCN(C)CC5)c(O)c4c3C2=O)NC(=O)/C(C)=C\C=C\[C@H](C)[C@H](O)[C@@H](C)[C@@H](O)[C@@H](C)[C@H](OC(C)=O)[C@@H]1C [RIFAMPIN]
log10cfu [6]: 1.93 | log10cfu [7]: 3.31 | log10cfu [10]: 6.14 | log10cfu [11]: 1.76 | log10cfu [12]: 2.8

CCCCc1cn(CCOc2ccc(/C=N/NC(=O)c3ccncc3)cc2)nn1
MIC99 [1]: 0.78 µM (≈ 0.306 µg/mL) | Activity (THP-1): > 50 µM

CCCCc1cn(CCCOc2ccc(/C=N/NC(=O)c3ccncc3)cc2)nn1
MIC99 [1]: 0.39 µM (≈ 0.159 µg/mL) | Activity (THP-1): > 50 µM

O=C(N/N=C/c1ccc(OCCn2cc(-c3ccccn3)nn2)cc1)c1ccncc1
MIC99 [1]: 0.39 µM (≈ 0.161 µg/mL) | Activity (THP-1): > 50 µM

Cc1ccc(OCc2cn(CCOc3ccc(/C=N/NC(=O)c4ccncc4)cc3)nn2)cc1
MIC99 [1]: 0.39 µM (≈ 0.178 µg/mL) | Activity (THP-1): > 50 µM

CCCCCn1cc(COc2ccc(/C=N/NC(=O)c3ccncc3)cc2)nn1
MIC99 [1]: 0.39 µM (≈ 0.153 µg/mL) | Activity (THP-1): > 50 µM

CCCCn1cc(COc2ccc(/C=N/NC(=O)c3ccncc3)cc2)nn1
MIC99 [1]: 0.39 µM (≈ 0.148 µg/mL) | Activity (THP-1): > 50 µM

CCCc1cn(CCCOc2ccc(/C=N/NC(=O)c3ccncc3)cc2)nn1
MIC99 [1]: 0.78 µM (≈ 0.306 µg/mL) | Activity (THP-1): > 50 µM

CCC(=O)OCc1cn(CCOc2ccc(/C=N/NC(=O)c3ccncc3)cc2)nn1
MIC99 [1]: 0.78 µM (≈ 0.33 µg/mL) | Activity (THP-1): > 50 µM
